Consider 17 compounds from ChEMBL document CHEMBL1153465, “C5-Modified nucleosides exhibiting anticancer activity” (Bioorg Med Chem Lett, 2009).

The term GI50 denotes the concentration giving 50% growth inhibition.

What all share (format): functional
In one assay the test system is NUGC-3. Put plainly: Cytotoxicity against human NUGC3 cells by SRB assay. For orientation: The SRB assay estimates cell density from bound dye.
A further assay deals with ACHN. Put plainly: Cytotoxicity against human ACHN cells by SRB assay.
Assay [1] deals with PC-3. Put plainly: Cytotoxicity against human PC3 cells by SRB assay.
Assay [2] concerns MDA-MB-231. Put plainly: Cytotoxicity against human MDA-MB-231 cells by SRB assay.
Assay [3] deals with NCI-H23. Put plainly: Cytotoxicity against human NCI-H23 cells by SRB assay.
Assay [4] has as its system HCT-15. Description: Cytotoxicity against human HCT15 cells by SRB assay.
The test system of assay [5] is MDA-MB-231. Put plainly: Cytotoxicity against human MDA-MB-231 cells at 10 uM by SRB assay. An outline of the steps:
(§1)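 Growth inhibition measured at one fixed test concentration by sulforhodamine B assay. Cells were kept in RPMI 1640 plus 5% fetal bovine serum at 37 °C under humidified 5% CO₂. Adriamycin served as positive control. Results are given as […] of cancer cell growth.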

Assay [6] has as its system HCT-15. Put plainly: Cytotoxicity against human HCT15 cells at 10 uM by SRB assay. In outline:
as §1

In assay [7] the test system is NCI-H23. Put plainly: Cytotoxicity against human NCI-H23 cells at 10 uM by SRB assay. In outline: as §1
Assay [8] has as its system PC-3. Put plainly: Cytotoxicity against human PC3 cells at 10 uM by SRB assay. In outline: as §1

For `COc1cccc2c1C(=O)c1c(O)c3c(c(O)c1C2=O)C[C@@](O)(C(=O)CO)C[C@@H]3O[C@H]1C[C@H](N)[C@H](O)[C@H](C)O1` [DOXORUBICIN], the GI50 in the assay on NUGC-3 worked out at 0.25 µM; with ACHN it was 0.41 µM; in the assay on PC-3 [1], 0.73 µM; in the assay with MDA-MB-231 [2], 0.61 µM; in the assay on NCI-H23 [3], 0.51 µM; in the assay on HCT-15 [4] it was 1.64 µM.
Regarding `CC(=O)OC[C@H]1O[C@@H](n2cc(-c3cc(-c4ccccc4)no3)c(=O)[nH]c2=O)C[C@@H]1OC(C)=O`, the growth, % of control at 10 µM in the assay with MDA-MB-231 [5] amounted to 95%; with HCT-15 [6], 92.2%; in the assay on NCI-H23 [7], 91.4%; in the assay on PC-3 [8], 85.5%.
For `CC(C)(C)c1ccc(Cn2cc(-c3cn([C@H]4C[C@H](O)[C@@H](CO)O4)c(=O)[nH]c3=O)nn2)cc1` the same measures were 106%, 96.9%, 95% and 92.3%.
For `CCc1ccc(-c2cc(-c3cn([C@H]4C[C@H](OC(C)=O)[C@@H](COC(C)=O)O4)c(=O)[nH]c3=O)on2)cc1` the same measures were 97.4%, 92.2%, 92.7% and 62.8%.
For `CC(=O)OC[C@H]1O[C@@H](n2cc(-c3cc(-c4ccc(C(C)C)cc4)no3)c(=O)[nH]c2=O)C[C@@H]1OC(C)=O`, in that order: 83.2%, 80.9%, 108% and 50.3%.
Take `CCc1ccc(Cn2cc(-c3cn([C@H]4C[C@H](OC(C)=O)[C@@H](COC(C)=O)O4)c(=O)[nH]c3=O)nn2)cc1`: the growth, % of control at 10 µM amounted to 97.7% in the assay on MDA-MB-231 [5], 88% with HCT-15 [6], 77.2% in the assay with NCI-H23 [7] and 91.2% in the assay with PC-3 [8].
Take `CCCCCc1cc(-c2cn([C@H]3C[C@H](OC(C)=O)[C@@H](COC(C)=O)O3)c(=O)[nH]c2=O)on1`: the growth, % of control at 10 µM in the assay with MDA-MB-231 [5] was determined as 91.5%; in the assay on HCT-15 [6] it was 98.7%; with NCI-H23 [7] it was 88.9%; in the assay on PC-3 [8], 93.9%.
For `CC(=O)OC[C@H]1O[C@@H](n2cc(-c3cc(-c4ccc(C(C)(C)C)cc4)no3)c(=O)[nH]c2=O)C[C@@H]1OC(C)=O`, in that order: 69.3%, 53.8%, 112% and 27.5%.
For `CC(=O)OC[C@H]1O[C@@H](n2cc(-c3cn(Cc4ccccc4)nn3)c(=O)[nH]c2=O)C[C@@H]1OC(C)=O`, in that order: 102%, 92.3%, 98.2% and 92.1%.
For `CCCCc1ccc(-c2cc(-c3cn([C@H]4C[C@H](OC(C)=O)[C@@H](COC(C)=O)O4)c(=O)[nH]c3=O)on2)cc1` the same measures were 72.2%, 71.4%, 97.4% and 30.4%.
As for `CC(=O)OC[C@H]1O[C@@H](n2cc(-c3cc(C)no3)c(=O)[nH]c2=O)C[C@@H]1OC(C)=O`, the growth, % of control at 10 µM came out at 106% in the assay with MDA-MB-231 [5], 102% in the assay with HCT-15 [6], 101% in the assay with NCI-H23 [7] and 92.4% with PC-3 [8].
For `O=c1[nH]c(=O)n([C@H]2C[C@H](O)[C@@H](CO)O2)cc1-c1cn(Cc2ccccc2)nn1` the same measures were 103%, 88.3%, 97.5% and 92.1%.
For `CCCCCCCCc1cc(-c2cn([C@H]3C[C@H](O)[C@@H](CO)O3)c(=O)[nH]c2=O)on1` the same measures were 96.7%, 88.2%, 120% and 77.3%.
For `CC(C)(C)c1ccc(-c2cc(-c3cn([C@H]4C[C@H](O)[C@@H](CO)O4)c(=O)[nH]c3=O)on2)cc1` the same measures were 102%, 79.8%, 98.9% and 87.9%.
`CC(=O)OC[C@H]1O[C@@H](n2cc(-c3cn(Cc4ccc(C(C)(C)C)cc4)nn3)c(=O)[nH]c2=O)C[C@@H]1OC(C)=O`: the growth, % of control at 10 µM was 105% with MDA-MB-231 [5], 94.2% with HCT-15 [6], 106% with NCI-H23 [7] and 90.4% in the assay with PC-3 [8].
In the case of `CCCc1cc(-c2cn([C@H]3C[C@H](OC(C)=O)[C@@H](COC(C)=O)O3)c(=O)[nH]c2=O)on1`, the growth, % of control at 10 µM in the assay on MDA-MB-231 [5] is 102%; in the assay with HCT-15 [6] it was 98.8%; in the assay on NCI-H23 [7], 96.9%; with PC-3 [8] it was 88.1%.
Consider `CC(=O)OC[C@H]1O[C@@H](n2cc(-c3cn(Cc4ccc(C(C)C)cc4)nn3)c(=O)[nH]c2=O)C[C@@H]1OC(C)=O`, for which the growth, % of control at 10 µM with MDA-MB-231 [5] was determined as 98.1%; with HCT-15 [6] it was 96.5%; in the assay with NCI-H23 [7] it was 86.7%; in the assay with PC-3 [8], 91.3%.
